This note sets out measurements from the array DNA melting data of Ke et al. (doi:10.1101/2024.01.08.574731).

Series [1] can be described thus: folding enthalpy; higher = less favourable; fluorescence melt of hairpins on a sequencing array, two-state fit. The following applies: sodium 0.088 M. The method in brief:
(§1)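 Cy3 fluorescence of library hairpins on a sequenced MiSeq flow cell, with annealed Cy3 and quencher oligos, was imaged in 50 mM Na-HEPES pH 8.0, 25 mM NaCl in 2.5 °C steps up to 60 °C. Signals were normalised to pre-quench Cy3 and to control variants. Melting temperature and folding enthalpy came from bootstrapped two-state fits, inverse-variance combined over four replicates. Fitted temperatures were raised by 9.35 °C to match UV melts.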

A short description of series [2]: melting temperature; fluorescence melt of hairpins on a sequencing array, two-state fit, raised by 9.35 °C to match UV melts. The following applies: sodium 0.088 M. The procedure, abridged:
as §1

GTATACGAAAGTACGTAC ((((((....)))..))): the folding enthalpy in series [1] was -14 kcal/mol. Further, in series [2], the Tm was determined as 26.7 °C.

Take GATGGACCGAAAGGTATC (((..(((....)))))): in series [1], the folding enthalpy was -11.1 kcal/mol. In addition, the Tm in series [2] turned out to be 26.8 °C.

For the sequence GGATCGACGAAAGTCTCC (((..(((....)))))), in series [1], the folding enthalpy was -10.6 kcal/mol. For the same sequence, the Tm in series [2] is 27.9 °C.

Consider GCGTTCGAAAGAAGTCGC ((((((....)))..))), for which the folding enthalpy in series [1] was -26.4 kcal/mol. The Tm in series [2] amounted to 37.7 °C.

With GCGATGCGAAAGCGTAGC ((.(.((....)).).)), in series [1], the folding enthalpy was -24.6 kcal/mol. Further, in series [2], the Tm is 54.8 °C.

GATCCAAAATGGATC ((((((...)))))): in series [1], the folding enthalpy was -31.5 kcal/mol. For the same sequence, in series [2], the Tm worked out at 48.9 °C.

In the case of GGGATTCGAAAGAAGCCC (((.(((....))).))), in series [1], the folding enthalpy was -34.7 kcal/mol. In addition, in series [2], the Tm was found to be 63.5 °C.

Turning to GGTTTGGGAAACCAAGCC ((.((((....)))).)), in series [1], the folding enthalpy was -33.5 kcal/mol. For the same sequence, the Tm in series [2] turned out to be 49.9 °C.

For GTGGTCCCGAAAGGGCAC (((..(((....)))))), the folding enthalpy in series [1] was -14.8 kcal/mol. Further, the Tm in series [2] was 42.5 °C.

As for GATCGTAACTACGATC ((((((....)))))), the folding enthalpy in series [1] was -41.6 kcal/mol. In addition, the Tm in series [2] was 56 °C.

As for GCGTAGCGAAAGCTCGC (((.(((....)))))), the folding enthalpy in series [1] is -16.4 kcal/mol. Moreover, the Tm in series [2] was 63.3 °C.

On to GGGTTCGAAAGAACACCC ((((((....)))..))), for which, in series [1], the folding enthalpy is -11.8 kcal/mol. Further, the Tm in series [2] came to 55.1 °C.

In the case of GCGGTTCCGAAAGGACGC (((..(((....)))))), the folding enthalpy in series [1] is -25 kcal/mol. Also, the Tm in series [2] came out at 51.7 °C.

As for GCAGAGCGAAAGCACGGC ((.(.((....)).).)), in series [1], the folding enthalpy is -20.9 kcal/mol. Also, the Tm in series [2] was 55.1 °C.

In the case of GCAATCTCGAAAGAGTGC (((..(((....)))))), the folding enthalpy in series [1] is -24.5 kcal/mol. For the same sequence, the Tm in series [2] worked out at 43.2 °C.

For GATCGCCAGAGCGATC ((((((....)))))), the folding enthalpy in series [1] was -37.6 kcal/mol. In series [2], the Tm was determined as 68.3 °C.

Consider GATCGCACGGGCGATC ((((((....)))))), for which, in series [1], the folding enthalpy is -30.9 kcal/mol. The Tm in series [2] stood at 67.1 °C.

On to GAACTCGGAAACGAGTCC (.(((((....))))).), for which the folding enthalpy in series [1] is -14.6 kcal/mol. In addition, the Tm in series [2] was determined as 43.4 °C.

With AAACTGAAAAGTTT (((((....))))), in series [1], the folding enthalpy was -13.4 kcal/mol. The Tm in series [2] came out at 33.6 °C.

For GTATTTGGAAACAGATAC ((((.((....)).)))), in series [1], the folding enthalpy is -24.7 kcal/mol. Also, the Tm in series [2] was 32.4 °C.

As for GATCCTCCCAGGATC ((((((...)))))), the folding enthalpy in series [1] was -35.8 kcal/mol. Also, the Tm in series [2] was 55.7 °C.

In the case of GCTTTCGAAAGAAGCAGC ((((((....)))..))), the folding enthalpy in series [1] is -12.9 kcal/mol. The Tm in series [2] is 35.4 °C.

Take GAAAGTGGAAACACTTTC (((((((....))))))): the folding enthalpy in series [1] was -36.1 kcal/mol. Besides, in series [2], the Tm came out at 56.8 °C.

GAGGACGGAAACGTCTTC ((.((((....)))).)): in series [1], the folding enthalpy was -17.8 kcal/mol. In series [2], the Tm amounted to 47.3 °C.

For the sequence TGATCGAAAGATCA (((((....))))), the folding enthalpy in series [1] was -21 kcal/mol. Also, the Tm in series [2] came to 51.3 °C.

Consider GGCTTTGCGAAAGCAGCC (((..(((....)))))), for which, in series [1], the folding enthalpy was -17.2 kcal/mol. Moreover, the Tm in series [2] is 52.1 °C.

Consider GCAGCCGAAAGGCCTGC ((((((....))).))), for which the folding enthalpy in series [1] was -25.5 kcal/mol. Besides, the Tm in series [2] came out at 61.3 °C.

For the sequence GCCGGAGGAAACCCCGGC (((((.(....).))))), the folding enthalpy in series [1] is -36 kcal/mol. For the same sequence, the Tm in series [2] stood at 59.6 °C.

For the sequence GATCCTGATGAGGATC ((((((....)))))), in series [1], the folding enthalpy was -31.9 kcal/mol. In addition, in series [2], the Tm was determined as 51.1 °C.

Take GGTCTCACGAAAGTGACC (((..(((....)))))): the folding enthalpy in series [1] is -14.5 kcal/mol. Further, the Tm in series [2] amounted to 37.9 °C.

Regarding GCCAACGGAAACGCTGGC ((((.((....)).)))), the folding enthalpy in series [1] was -40 kcal/mol. In addition, the Tm in series [2] is 52 °C.

Consider GCAGCGCGAAAGCGTAGC ((..(((....)))..)), for which the folding enthalpy in series [1] is -15.9 kcal/mol. The Tm in series [2] is 56.4 °C.

Take TATGCGAAAGCATA (((((....))))): the folding enthalpy in series [1] was -13.6 kcal/mol. For the same sequence, the Tm in series [2] turned out to be 60.1 °C.

Consider GGTACCGAAAGGTCCACC ((((((....)))..))), for which, in series [1], the folding enthalpy was -13.3 kcal/mol. Further, the Tm in series [2] was found to be 41.3 °C.

With GCGTTACGACGC ((((....)))), the folding enthalpy in series [1] was -25.9 kcal/mol. In addition, the Tm in series [2] was 56.8 °C.

On to GTGCCCGAAAGGGTCAC ((((((....))).))), for which the folding enthalpy in series [1] is -18.1 kcal/mol. Besides, in series [2], the Tm stood at 55 °C.

As for GATCAACCGTTGATC ((((((...)))))), in series [1], the folding enthalpy is -38.1 kcal/mol. The Tm in series [2] is 41.1 °C.
